Experimental data reported in ChEMBL document CHEMBL5674882, “Benzolactam-related compounds promote apoptosis of HIV-infected human cells via protein kinase C-induced HIV latency reversal” (J Biol Chem, 2019).
Calls of active or inactive are those of the source. The rule behind the calls is not given here.

What was measured:
Format in all cases: cell-based
[1] = target: T1, Protein kinase C (PKC) (Homo sapiens) (UniProt O94806+P41743+P17252+P05129+Q05655+P05771+Q05513+Q02156+P24723+Q15139+Q04759); experiment: Activation of PKC in human ACH-2 cells infected with latent HIV-1 assessed as reversal of HIV-1 latency by measuring increase in p24 antigen level at 1 to 10000 nM incubated for 48 hrs by chemiluminescent enzyme immunoassay; details: ACH-2 cell line, dose 1-10000 nM
Outline: (§1)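 ACH-2 or U1 cells (5 × 10^5 cells/ml) incubated 48 h with graded drug concentrations. Supernatant p24 antigen measured by automated chemiluminescent immunoassay. EC50 calculated taking the maximum response with excess PMA as 100%. Means ± S.D. of three independent experiments.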

[2] = target: T1, Protein kinase C (PKC) (Homo sapiens); experiment: Activation of PKC in human U1 cells infected with latent HIV-1 assessed as reversal of HIV-1 latency by measuring increase in p24 antigen level at 1 to 10000 nM incubated for 48 hrs by chemiluminescent enzyme immunoassay; details: dose 1-10000 nM; outline: as §1
Protein kinase C (PKC) [3] = experiment: Activation of PKC in human ACH-2 cells infected with latent HIV-1 assessed as reversal of HIV-1 latency by measuring increase in p24 antigen level incubated for 48 hrs by chemiluminescent enzyme immunoassay; details: ach-2 cell line
Protein kinase C (PKC) [4] = experiment: Activation of PKC in human U1 cells infected with latent HIV-1 assessed as reversal of HIV-1 latency by measuring increase in p24 antigen level incubated for 48 hrs by chemiluminescent enzyme immunoassay
[5] = Toxicity in human A3.01 cells assessed as reduction in cell viability after 48 hrs by WST8 assay
Outline: (§2)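 Parental, uninfected lines (A3.01 for ACH-2, U937 for U1) at 5 × 10^5 cells/ml cultured with or without drug. Viable cells read at 48 h (day 2) and expressed as % of untreated control. CC50 taken as the concentration lowering viability by 50%.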

[6] = Toxicity in human U-937 cells assessed as reduction in cell viability after 48 hrs by WST8 assay; outline: as §2
[7] = Toxicity in human PBMC assessed as reduction in cell viability after 5 days by WST8 assay; details: time 5 day
Outline: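 PBMC from a healthy donor exposed to drug, with viability determined at day 5. CC50 is the concentration reducing viability by 50%.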

For `CCCCCCCCCCc1ccc2c(c1)N(C)[C@@H](C(C)C)C(=O)N[C@H](CO)CC2`, the Activity [1] was “inactive” and the Activity [2] was “inactive”.

In the case of `CC(C)[C@H]1C(=O)N[C@H](CO)Cc2cc3c(cc2N1C)C(C)(C)CCC3(C)C`, the Activity ([1]; filed as activator) was “Active”, the Activity ([2]; filed as activator) was “Active” and the EC50 (Protein kinase C (PKC) [3]) was 2.91 µM. The EC50 (Protein kinase C (PKC) [4]) was 9.89 µM, the CC50 at 48 h [5] was 19.5 µM and the CC50 at 48 h [6] was 22.9 µM. For the same compound, the CC50 at 120 h [7] was 65.8 µM.

With `CCCCCCCCCCc1ccc2c(c1)N(C)[C@H](C(C)C)C(=O)N[C@H](CO)CC2` the Activity ([1]; filed as activator) was “Active”, the Activity ([2]; filed as activator) was “Active” and the EC50 (Protein kinase C (PKC) [3]) was 1.54 µM. The EC50 (Protein kinase C (PKC) [4]) was 4 µM, the CC50 at 48 h [5] was > 100 µM and the CC50 at 48 h [6] was > 100 µM. The CC50 at 120 h [7] was > 100 µM.

In the case of `CC(C)[C@@H]1C(=O)N[C@H](CO)Cc2cc3c(cc2N1C)C(C)(C)CCC3(C)C`, the Activity [1] was “inactive” and the Activity [2] was “inactive”.
